# Published values of several laboratories.
# Protocols differ between the studies behind these lines.
# CTSS: Cathepsin S (CTSS, Homo sapiens, UniProt P25774)
# MAOA: Amine oxidase [flavin-containing] A (MAOA, Homo sapiens, UniProt P21397)
# ahcY: ahcY (Saccharolobus solfataricus, UniProt P50252)
SMILES,target,test,endpoint,result
CNC(=O)c1ccc(-c2cnn3ccc(C(=O)N(C)c4ccc(Cl)c(C(=O)O)c4)cc23)cc1,"Alpha-1A adrenergic receptor (ADRA1A, Homo sapiens, UniProt P35348)",cell-free assay,IC50,> 30 µM
CC(C)C[C@H](NC(=O)[C@H]1O[C@@H]1C(=O)O)C(=O)NCCCCN=C(N)N,CTSS,"enzyme activity, inhibitor",IC50,0.00073 µM
CNC(=O)c1ccc(-c2cnn3ccc(C(=O)N(C)c4ccc(Cl)c(C(=O)OC)c4)cc23)cc1,MAOA,cell-free assay,IC50,> 30 µM
CN(C)c1cccc2c(S(=O)(=O)NCCCCCCCCCCC(=O)O)cccc12,"Fatty acid-binding protein, liver (FABP1, Homo sapiens, UniProt P07148)","binding, fluorescence",Kd,0.2 µM
C#CCN(C)CCCCCCCOc1cccc(CN(C)c2c3c(nc4ccccc24)CCCC3)c1,MAOA,"enzyme activity, inhibitor, fluorescence",IC50,7.68 µM
CC[C@H](C)[C@H](NC(=O)[C@H](Cc1ccc(O)cc1)NC(=O)[C@@H](NC(=O)[C@H](CCCNC(=N)N)NC(=O)[C@@H](N)CC(=O)O)C(C)C)C(=O)N[C@@H](Cc1cnc[nH]1)C(=O)N1CCC[C@H]1C(=O)N[C@@H](Cc1ccccc1)C(=O)O,"Angiotensin-converting enzyme 2 (ACE2, Homo sapiens, UniProt Q9BYF1)","enzyme activity, inhibitor, fluorescence",IC50,4.9 µM
C#CCN(C)CCCCCCCCOCc1ccc(CN(C)c2c3c(nc4ccccc24)CCCC3)cc1,MAOA,"enzyme activity, inhibitor, fluorescence",IC50,8.29 µM
O=C(O)[C@@H]1CS[C@H]2CS[C@H](CCS)N21,"sfhI (Serratia fonticola, UniProt Q9RMI1)","enzyme activity, inhibitor",IC50,> 1000 µM
NC(=O)c1cccc(C#CCN(CC[C@H](N)C(=O)O)C[C@H]2O[C@@H](n3cnc4c(N)ncnc43)[C@H](O)[C@@H]2O)c1,ahcY,"enzyme activity, inhibitor",IC50,8.5 µM
Cc1ccc(F)c(CNS(=O)(=O)c2cccc3cccnc23)c1,"Amine oxidase [flavin-containing] B (Maob, Mus musculus, UniProt Q8BW75)","enzyme activity, inhibitor, fluorescence",IC50,1.81 µM
C#CCN(C)CCCCCOCc1ccc(CN(C)c2c3c(nc4ccc(C)cc24)CCCC3)cc1,MAOA,"enzyme activity, inhibitor, fluorescence",IC50,0.53 µM
CC(=O)N(CC#Cc1cccc(C(N)=O)c1)C[C@H]1C[C@@H](n2ccc3c(Cl)ncnc32)[C@H](O)[C@@H]1O,ahcY,"enzyme activity, inhibitor",IC50,> 333 µM
C#CCN(C)CCCCCCOc1cccc(CN(C)c2c3c(nc4ccc(F)cc24)CCCC3)c1,MAOA,"enzyme activity, inhibitor, fluorescence",IC50,50.7 µM
Cn1nccc1[C@]1(CNC(=O)c2ccc(F)c(F)c2-c2ccc(C(F)(F)F)cc2)NC(=O)NC1=O,CTSS,"enzyme activity, inhibitor",IC50,> 100 µM
